Results on three compounds are retold here after ChEMBL document CHEMBL4414639, “Synthesis, Pharmacological Characterization, and Structure-Activity Relationships of Noncanonical Selective Agonists for α7 nAChRs” (J Med Chem, 2019).

Each structure is given as a SMILES string. Active and inactive are the calls of the source. The calls are words filed in the database; no cut-off is given here. Some results are limits rather than exact numbers.

Broadly, the EC50 is the midpoint of the concentration-response curve. By IC50 is commonly meant the concentration that gives 50% inhibition.

Assay [1] has as its target T1, Neuronal acetylcholine receptor subunit alpha-7 (Homo sapiens, UniProt P36544). In words: Agonist activity at alpha7 nAChR (unknown origin) transfected in HEK cells assessed as increase in intracellular calcium release incubated for 30 mins by FRET assay. The format is cell-based. In a few lines: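 Stable HEK cell line expressing α7 nAChR with TN-XXL FRET calcium biosensor (CNiFER), in DMEM with 10% FBS at 37 °C, 6% CO2. Cells preincubated 30 min at 37 °C in aCSF with PNU-120596 (10 µM final). FRET ratio (527/485 nm, 436 nm excitation) read at 37 °C over 120 s, agonist injected at 30 s, triplicate wells. EC50 from variable-slope sigmoidal fit of mean peak ratios, normalized to 316 µM response.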
In general terms: Calcium flux is commonly read through the fluorescence of an indicator in the cells.

In assay [2] the target is T2, 5-hydroxytryptamine receptor 3A (Homo sapiens) (UniProt P46098).
T2 sequence (whole entry): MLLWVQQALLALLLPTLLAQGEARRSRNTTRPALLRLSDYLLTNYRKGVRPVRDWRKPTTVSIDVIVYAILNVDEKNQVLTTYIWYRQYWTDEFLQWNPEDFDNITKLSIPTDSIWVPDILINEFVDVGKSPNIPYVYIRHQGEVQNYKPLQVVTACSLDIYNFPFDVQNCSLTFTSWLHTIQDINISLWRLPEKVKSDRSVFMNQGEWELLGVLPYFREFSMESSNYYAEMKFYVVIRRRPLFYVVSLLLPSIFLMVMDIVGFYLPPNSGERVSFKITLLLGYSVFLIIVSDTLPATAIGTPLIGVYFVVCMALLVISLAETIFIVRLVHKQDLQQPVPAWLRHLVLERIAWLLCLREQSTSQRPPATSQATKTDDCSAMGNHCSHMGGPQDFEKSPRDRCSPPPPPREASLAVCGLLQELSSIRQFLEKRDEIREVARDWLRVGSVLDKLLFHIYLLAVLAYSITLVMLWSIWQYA
In words: Antagonist activity at 5HT3A (unknown origin) transfected in HEK cells assessed as decrease in agonist-induced intracellular calcium release incubated for 30 mins by FRET assay. The format is cell-based. Put shortly:
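CNiFER HEK cell monolayers stably expressing the receptor. Test compound at three concentrations in aCSF, preincubated 30 min at 37 °C, 6% CO2, before agonist addition: epibatidine for α4β2, 5-HT for 5-HT3A. TN-XXL FRET ratio (527/485 nm) read over 120 s at 37 °C, agonist injected at 30 s, triplicate wells. Agonist EC50 shifts fitted. KA computed as [A]/(DR−1) (competitive) or [A]/(Δmax/Δ−1) (noncompetitive). At least three independent experiments. α4β2 stoichiometry not distinguished.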

The target in assay [3] is T3, Neuronal acetylcholine receptor; alpha4/beta2 (Homo sapiens) (UniProt P17787+P43681). Put plainly: Antagonist activity at alpha4beta2 nAChR (unknown origin) transfected in HEK cells assessed as decrease in epibatidine-induced intracellular calcium release incubated for 30 mins by FRET assay.
Assay [4] addresses T1, Neuronal acetylcholine receptor subunit alpha-7. In words: Agonist activity at human alpha7 nAChR expressed in Xenopus laevis oocytes assessed as increase in channel currents at 30 uM at -60 mV holding potential followed washout for 211 sec and then 60 uM of Ach was applied by two electrode voltage clamp assay.
The target in assay [5] is T3, Neuronal acetylcholine receptor; alpha4/beta2 (Homo sapiens). Put plainly: Inhibition of human (alpha4)3 (beta2)2 nAChR expressed in Xenopus laevis oocytes assessed as increase in channel currents at 30 uM at -60 mV holding potential by two electrode voltage clamp assay. The format is cell-based. (Two-electrode voltage clamp holds a large cell at a set potential and records current.)

The species entered for assay [6] is Mus musculus. Put plainly: Agonist activity at mouse alpha1beta1epsilondelta nAChR expressed in Xenopus laevis oocytes assessed as increase in channel currents at 30 uM at -60 mV holding potential by two electrode voltage clamp assay. The class given is cell-based. In a few lines: (§1)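 Two-electrode voltage clamp on oocytes at -60 mV in Ringer's (115 mM NaCl, 2.5 mM KCl, 1.8 mM CaCl2, 10 mM HEPES, 1 µM atropine, pH 7.2), 4 mL/min flow. Test compound applied 6 s, then 271 s washout. Normalized to mean of two ACh precontrols: 30 µM for α1β1εδ, 100 µM for α3β4, 100 µM for LS α4β2, 10 µM for HS α4β2.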

For assay [7], the target named is T4, Neuronal acetylcholine receptor; alpha3/beta4 (Homo sapiens) (UniProt P30926+P32297). Put plainly: Inhibition of human alpha3beta4 nAChR expressed in Xenopus laevis oocytes assessed as increase in channel currents at 30 uM at -60 mV holding potential by two electrode voltage clamp assay. The format is cell-based.
Assay [8] concerns the target T1, Neuronal acetylcholine receptor subunit alpha-7. Put plainly: Agonist activity at human alpha7 nAChR expressed in Xenopus laevis oocytes assessed as increase in channel currents at -60 mV holding potential by two electrode voltage clamp assay relative Ach. The format is cell-based. In a few lines: (§2)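 Oocytes expressing human α7 nAChR (with human RIC-3 cDNA available), clamped at -60 mV in Ringer's pH 7.2 with 1 µM atropine, 2 mL/min flow. Drug applied 12 s, 211 s washout. Responses normalized to mean of two 60 µM ACh precontrol responses per oocyte. Data from six cells. Concentration-response data fit to the Hill equation. Sequence included 30 µM test compound, then 60 µM ACh, then 10 µM PNU-120596.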

For assay [9], the target named is T3, Neuronal acetylcholine receptor; alpha4/beta2 (Homo sapiens). In words: Agonist activity at human (alpha4)2 (beta2)3 nAChR expressed in Xenopus laevis oocytes assessed as increase in channel currents at 30 uM at -60 mV holding potential by two electrode voltage clamp assay. The class given is cell-based. In a few lines:
as §1

For assay [10] the target is unchanged. In words: Inhibition of human (alpha4)2 (beta2)3 nAChR expressed in Xenopus laevis oocytes assessed as increase in channel currents at 30 uM at -60 mV holding potential by two electrode voltage clamp assay. The format is cell-based.
For assay [11] the target is unchanged. In words: Agonist activity at human (alpha4)3 (beta2)2 nAChR expressed in Xenopus laevis oocytes assessed as increase in channel currents at 30 uM at -60 mV holding potential by two electrode voltage clamp assay. The class given is cell-based. Put shortly: as §1
For assay [12], the target named is T1, Neuronal acetylcholine receptor subunit alpha-7. In words: Agonist activity at human alpha7 nAChR expressed in Xenopus laevis oocytes assessed as increase in channel currents at 30 uM at -60 mV holding potential by two electrode voltage clamp assay. The format is cell-based. Put shortly: as §2
For assay [13], the species on record is Mus musculus. Put plainly: Inhibition of mouse alpha1beta1epsilondelta nAChR expressed in Xenopus laevis oocytes assessed as increase in channel currents at 30 uM at -60 mV holding potential by two electrode voltage clamp assay. The format is cell-based.
For assay [14], the target named is T1, Neuronal acetylcholine receptor subunit alpha-7. Put plainly: Inhibition of human alpha7 nAChR expressed in Xenopus laevis oocytes assessed as decrease in ACh-induced channel currents at -60 mV holding potential by two electrode voltage clamp assay. The class given is cell-based. Put shortly: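 Human α7 nAChR in oocytes under two-electrode voltage clamp at -60 mV, Ringer's pH 7.2, 2 mL/min. Test compound applied 12 s with 211 s washout, then 60 µM ACh applied. ACh response normalized to the mean of two ACh precontrols per oocyte. Inhibition concentration-response curves from six cells, Hill equation fit.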

Assay [15] deals with T4, Neuronal acetylcholine receptor; alpha3/beta4 (Homo sapiens). Put plainly: Agonist activity at human alpha3beta4 nAChR expressed in Xenopus laevis oocytes assessed as increase in channel currents at 30 uM at -60 mV holding potential by two electrode voltage clamp assay. The class given is cell-based. In a few lines:
as §1

T1 sequence (P36544 whole entry): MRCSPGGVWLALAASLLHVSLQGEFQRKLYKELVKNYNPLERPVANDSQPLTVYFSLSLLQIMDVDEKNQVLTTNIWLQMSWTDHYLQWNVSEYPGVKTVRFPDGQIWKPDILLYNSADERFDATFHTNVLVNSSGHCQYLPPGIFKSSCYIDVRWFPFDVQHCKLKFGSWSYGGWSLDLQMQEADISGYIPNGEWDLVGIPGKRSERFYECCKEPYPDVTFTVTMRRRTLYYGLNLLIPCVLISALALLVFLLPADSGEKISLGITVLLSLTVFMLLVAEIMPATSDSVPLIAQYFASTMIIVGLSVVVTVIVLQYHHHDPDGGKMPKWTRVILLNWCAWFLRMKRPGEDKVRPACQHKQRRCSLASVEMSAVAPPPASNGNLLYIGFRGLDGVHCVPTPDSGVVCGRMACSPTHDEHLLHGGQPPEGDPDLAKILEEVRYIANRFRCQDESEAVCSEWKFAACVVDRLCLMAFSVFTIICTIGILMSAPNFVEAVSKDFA

In the case of `COc1ccc(-c2cc(N(Cc3ccccn3)Cc3ccccn3)nc(N)n2)c(OC)c1`, in assay [1], the EC50 is 70 nM. Further, the Ka in [2] was greater than 10 µM; in [3], 2.5 µM.
For the compound `COc1ccccc1-c1cc(N(Cc2ccccn2)Cc2ccccn2)nc(N)n1`, the values for the EC50 in assay [1] and in [8] were 70 nM and 350 nM, respectively. In addition, the result in assay [4], in [6], in assay [9], in [11] and in assay [15] was inactive. The inhibition result in assay [5] and in assay [10] was “inactive” throughout. Moreover, in assay [7], the inhibition result is “Active”. Further, the Ka was greater than 10 µM in [2] and 6.3 µM in assay [3]. For the same compound, the Imax in assay [8] came out at 0.98. For the same compound, the outcome in [12] was Active. In assay [13], the “inhibition activity (active/inactive)” value is “Active”. In addition, the IC50 in assay [14] stood at 370 nM.
On to `Nc1nc(-c2ccsc2)cc(N(Cc2ccccn2)Cc2ccccn2)n1`, for which the EC50 in assay [1] was determined as 500 nM. Further, the Ka in assay [2] and in assay [3] was greater than 10 µM throughout.
